# Results as given in ChEMBL document CHEMBL3763085, “Optimization of tetrahydronaphthalene inhibitors of Raf with selectivity over hERG” (Bioorg Med Chem Lett, 2016).
# Columns and labels:
# Assay type in all cases: ADME, organism-based
# [1] = Volume of distribution at steady state in Sprague-Dawley rat at 1 mg/kg, iv; conditions: in vivo, read-out: Vdss
# How it was run: (§1)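 Male SD rats received 1 mg/kg intravenously. The vehicle was 10% 2-hydroxypropyl-beta-cyclodextrin or ethanol/PEG400/N,N-dimethylacetamide/water 1:4:1:4 (by volume), depending on compound. Plasma clearance (L/h/kg) and steady-state volume of distribution (L/kg) were derived.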
# [2] = Plasma clearance in Sprague-Dawley rat at 1 mg/kg, iv; how it was run: as §1
# [3] = Oral bioavailability in Sprague-Dawley rat at 10 mg/kg; conditions: in vivo
# How it was run: (§2)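 Male SD rats were dosed orally at 10 mg/kg in 10% 2-hydroxypropyl-beta-cyclodextrin.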
# [4] = AUC in Sprague-Dawley rat at 10 mg/kg, po; conditions: in vivo; how it was run: as §2
smiles,measurement,setting,value
Cl.Cn1cc(-c2cc(C(=O)N[C@@H]3CCc4ccc(Oc5ccnc6c5CCC(=O)N6)cc4C3)cc(C(F)(F)F)c2)cn1,Vd,[1],0.41 L/kg
same,clearance,[2],0.08 L/h/kg
same,bioavailability,[3],54%
same,AUC,[4],126 µM·h
CN(C)Cc1cc(C(=O)N[C@@H]2CCc3ccc(Oc4ccnc5c4CCC(=O)N5)cc3C2)cc(C(F)(F)F)c1.Cl.Cl,Vd,[1],0.75 L/kg
same,clearance,[2],0.23 L/h/kg
same,bioavailability,[3],100%
same,AUC,[4],98.6 µM·h
